This note sets out measurements from ChEMBL document CHEMBL2086372 (ACS Med Chem Lett, 2012).

Test [1] concerns the target T1, 5-hydroxytryptamine receptor 1A (Homo sapiens, UniProt P08908).
T1 sequence (P08908 whole entry): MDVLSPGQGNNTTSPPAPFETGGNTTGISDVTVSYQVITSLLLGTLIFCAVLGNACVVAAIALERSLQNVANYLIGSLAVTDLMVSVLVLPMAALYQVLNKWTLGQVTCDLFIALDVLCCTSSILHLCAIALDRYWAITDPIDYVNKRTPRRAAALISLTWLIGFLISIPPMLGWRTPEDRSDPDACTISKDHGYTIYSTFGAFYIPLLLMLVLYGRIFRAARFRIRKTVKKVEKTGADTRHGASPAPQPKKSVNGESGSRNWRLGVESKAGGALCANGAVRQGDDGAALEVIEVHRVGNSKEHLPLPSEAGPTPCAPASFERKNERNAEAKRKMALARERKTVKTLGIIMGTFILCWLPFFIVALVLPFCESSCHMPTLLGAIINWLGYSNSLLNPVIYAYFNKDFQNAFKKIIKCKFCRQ
Kind of test: Displacement of [3H]8-OH-DPAT from human 5HT1A receptor expressed in HeLa cells after 30 mins. In kind it is cell-based. The procedure, abridged: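 pKi is derived from displacement of [3H]-8-OH-DPAT binding at human cloned 5-HT1A receptor. Values are means ± SEMs of 3–6 separate experiments.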
For orientation: Displacement assays read how much labelled ligand stays bound in the presence of the test substance.

Test [2] concerns the target T2, Alpha-2C adrenergic receptor (Homo sapiens) (UniProt P18825).
T2 sequence (whole entry): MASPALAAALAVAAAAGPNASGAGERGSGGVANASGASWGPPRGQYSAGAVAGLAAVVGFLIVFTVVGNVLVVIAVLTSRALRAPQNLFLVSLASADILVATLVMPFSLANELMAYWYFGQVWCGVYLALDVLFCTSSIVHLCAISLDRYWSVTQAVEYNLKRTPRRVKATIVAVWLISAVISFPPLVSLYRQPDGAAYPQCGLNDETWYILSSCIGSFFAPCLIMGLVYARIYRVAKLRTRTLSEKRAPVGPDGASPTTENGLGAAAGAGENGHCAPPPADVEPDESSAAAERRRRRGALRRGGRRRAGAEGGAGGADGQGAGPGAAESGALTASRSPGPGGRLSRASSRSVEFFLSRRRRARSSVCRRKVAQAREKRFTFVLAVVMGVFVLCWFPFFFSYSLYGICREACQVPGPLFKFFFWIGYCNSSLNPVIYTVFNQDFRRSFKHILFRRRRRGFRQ
Kind of test: Agonist activity at human alpha2C adrenoceptor expressed in CHO cells assessed as extracellular acidification measured after 4 mins by cytosensor microphysiometric analysis relative to control. In kind it is functional, cell-based. The procedure, abridged:
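Binding and functional assays run on CHO cells expressing recombinant human α2-AR subtypes. Functional read-outs are agonist potency (pEC50) with intrinsic activity (ia), or antagonist pKb. Affinity is reported as pKi. Values are means ± SEMs of 3–6 separate experiments.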

Test [3] has as its target T3, 5-hydroxytryptamine receptor 1A (Homo sapiens) (UniProt P08908).
T3 sequence (whole entry): T1 sequence (P08908 whole entry)
The settings on record: HeLa.

In test [4] the target is T4, Alpha-2B adrenergic receptor (Homo sapiens) (UniProt P18089).
T4 sequence (whole entry): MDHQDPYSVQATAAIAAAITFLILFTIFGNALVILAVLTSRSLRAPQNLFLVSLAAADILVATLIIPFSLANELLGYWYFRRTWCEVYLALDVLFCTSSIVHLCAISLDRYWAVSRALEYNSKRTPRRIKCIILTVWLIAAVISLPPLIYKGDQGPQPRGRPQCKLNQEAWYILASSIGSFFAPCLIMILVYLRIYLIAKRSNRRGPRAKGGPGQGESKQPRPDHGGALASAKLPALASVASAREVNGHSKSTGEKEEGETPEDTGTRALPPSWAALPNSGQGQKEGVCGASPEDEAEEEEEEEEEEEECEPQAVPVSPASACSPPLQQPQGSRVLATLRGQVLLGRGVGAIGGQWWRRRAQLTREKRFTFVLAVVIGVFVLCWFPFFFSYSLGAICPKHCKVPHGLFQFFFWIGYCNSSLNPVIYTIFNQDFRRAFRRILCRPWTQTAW
Particulars: CHO.

Test [5] deals with T5, Alpha-2A adrenergic receptor (Homo sapiens) (UniProt P08913).
T5 sequence (whole entry): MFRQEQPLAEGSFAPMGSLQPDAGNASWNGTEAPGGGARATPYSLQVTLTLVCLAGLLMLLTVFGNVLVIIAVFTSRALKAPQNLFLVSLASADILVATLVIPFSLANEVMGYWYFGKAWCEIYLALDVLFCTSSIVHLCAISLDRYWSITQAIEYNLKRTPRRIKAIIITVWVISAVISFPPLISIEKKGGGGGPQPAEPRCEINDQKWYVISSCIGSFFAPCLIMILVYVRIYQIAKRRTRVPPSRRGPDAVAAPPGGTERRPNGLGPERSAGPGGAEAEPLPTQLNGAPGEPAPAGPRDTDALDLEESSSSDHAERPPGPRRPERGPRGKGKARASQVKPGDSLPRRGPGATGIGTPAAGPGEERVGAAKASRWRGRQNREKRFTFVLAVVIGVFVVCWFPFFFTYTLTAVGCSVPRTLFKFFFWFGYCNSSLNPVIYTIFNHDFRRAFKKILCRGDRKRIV
Particulars: CHO.

For test [6], the system named is Mus musculus. Kind of test: Antidepressant activity in CD1 mouse assessed as decrease in immobility time at 0.05 mg/kg, ip after 15 mins by forced swim test relative to vehicle-treated control. In kind it is functional, organism-based. Also on record: dose 0.05 mg/kg. Summed up: (§1)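 Mouse forced swimming test with immobility time as the read-out. Single ip doses were 0.012, 0.025, 0.05, 0.2 or 0.5 mg/kg, with fluoxetine 20 mg/kg ip as reference. Results are compared against vehicle-treated mice and given as means ± SEMs of 8–9 animals.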

The subject of test [7] is Mus musculus. As to the kind of experiment: Antidepressant activity in CD1 mouse assessed as decrease in immobility time at 0.025 mg/kg, ip after 15 mins by forced swim test relative to vehicle-treated control. In kind it is functional, organism-based. The arrangement: dose 0.025 mg/kg. The procedure, abridged:
as §1

The test system of test [8] is Mus musculus. Kind of test: Antidepressant activity in CD1 mouse assessed as decrease in immobility time at 0.2 mg/kg, ip after 15 mins by forced swim test relative to vehicle-treated control. The arrangement: dose 0.2 mg/kg. In kind it is functional, organism-based. Summed up:
as §1

In test [9] the test system is Mus musculus. Kind of test: Antidepressant activity in CD1 mouse assessed as decrease in immobility time at 0.012 mg/kg, ip after 15 mins by forced swim test relative to vehicle-treated control. In kind it is functional, organism-based. The arrangement: dose 0.012 mg/kg. Summed up: as §1
Test [10] relates to Mus musculus. As to the kind of experiment: Antidepressant activity in CD1 mouse assessed as decrease in immobility time at 0.5 mg/kg, ip after 15 mins by forced swim test relative to vehicle-treated control. In kind it is functional, organism-based. Also on record: dose 0.5 mg/kg. The procedure, abridged:
as §1

Test [11] relates to Mus musculus. Kind of test: Antidepressant activity in CD1 mouse assessed as decrease in immobility time at 20 mg/kg, ip after 15 mins by forced swim test relative to vehicle-treated control. In kind it is functional, organism-based. Also on record: dose 20 mg/kg. The procedure, abridged: as §1

Activity calls are given as the source filed them. The rule behind the calls is not given here.

In the case of `Clc1cccc(Cl)c1N=C1NCCN1` [CLONIDINE], the inhibitory constant (Ki) (commonly the equilibrium dissociation constant of an inhibitor or competing ligand from its target) in test [1] was 3.24 µM.
In test [1], `C=CCc1ccccc1O[C@H](C)C1=NCCN1` had a Ki of more than 10 µM. Also, the Intrinsic activity in test [2] was 0.5. Besides, the pD2 in test [3] was less than 5. Further, the pEC50 entry in [4] is “inactive”. Moreover, the pKb (commonly the negative decadic logarithm of the Kb, by convention in mol/L) in test [5] was 7.4.
Turning to `C=CCc1ccccc1OC(C)C1=NCCN1` (racemic) [ALLYPHENYLINE], the inhibitory constant (Ki) in [1] is 0.0282 µM. The result with Mus musculus [6], with Mus musculus [7] and in the test on Mus musculus [8] was Active. The result in the test with Mus musculus [9] and with Mus musculus [10] was inactive. Besides, the Intrinsic activity in [2] turned out to be 0.9. In test [3], this molecule yielded a pD2 of 6.86. Moreover, the pEC50 entry in test [4] was “inactive”. In test [5], this molecule gave a pKb of 7.4.
Take `CNCCC(Oc1ccc(C(F)(F)F)cc1)c1ccccc1` (configuration not stated): the result in the test on Mus musculus [11] was Active.
